Results: ChEMBL document CHEMBL4316611, “Design, synthesis and evaluation of novel (S)-tryptamine derivatives containing an allyl group and an aryl sulfonamide unit as anticancer agents” (Bioorg Med Chem Lett, 2019)

Each compound was assayed on HepG2 (assay: Cytotoxicity in human HepG2 cells assessed as reduction in cell viability incubated for 48 hrs by MTT assay). Conditions: HepG2, 48 h.
Assay type: functional, cell-based
Method in brief: (§1)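 MTT viability assay; cells exposed continuously to compounds for 48 h. IC50 values reported as mean ± SD. Cisplatin served as positive control.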

SMILES | IC50
C=CC[C@@H](Cc1c[nH]c2ccccc12)NS(=O)(=O)c1cccc(Br)c1 | 58.9 µM
C=CC[C@@H](Cc1c[nH]c2ccccc12)NS(=O)(=O)c1ccc(Cl)c([N+](=O)[O-])c1 | 89.7 µM
C=CC[C@@H](Cc1c[nH]c2ccccc12)NS(=O)(=O)c1ccc(CCC)cc1 | 58.4 µM
C=CC[C@@H](Cc1c[nH]c2ccccc12)NS(=O)(=O)c1ccc(C(F)(F)F)cc1 | 51.8 µM
C=CC[C@@H](Cc1c[nH]c2ccccc12)NS(=O)(=O)c1ccc(F)c(Cl)c1 | 38.2 µM
C=CC[C@@H](Cc1c[nH]c2ccccc12)NS(=O)(=O)c1cc(C)ccc1C | 44.6 µM
C=CC[C@@H](Cc1c[nH]c2ccccc12)NS(=O)(=O)c1cccc(C(F)(F)F)c1 | 46.9 µM
CCC[C@H](N)Cc1c[nH]c2ccccc12 | > 100 µM
C=CC[C@@H](Cc1c[nH]c2ccccc12)NS(=O)(=O)c1ccc2ccccc2c1 | 44.9 µM
C=CC[C@@H](Cc1c[nH]c2ccccc12)NS(=O)(=O)c1ccc(F)cc1Cl | 71.7 µM
C=CC[C@@H](Cc1c[nH]c2ccccc12)NS(=O)(=O)c1ccccc1OC(F)(F)F | 39.5 µM
C=CC[C@@H](Cc1c[nH]c2ccccc12)NS(=O)(=O)c1ccc(C(C)C)cc1 | 46.4 µM
C=CC[C@@H](Cc1c[nH]c2ccccc12)NS(=O)(=O)c1ccc(Cl)cc1F | 78.4 µM
C=CC[C@@H](Cc1c[nH]c2ccccc12)NS(=O)(=O)c1cc(F)c(Br)cc1F | 35.3 µM
C=CC[C@@H](Cc1c[nH]c2ccccc12)NS(=O)(=O)c1c(C)c(C)cc(C)c1C | 24.7 µM
C=CC[C@@H](Cc1c[nH]c2ccccc12)NS(=O)(=O)c1ccc(Br)cc1F | 58.7 µM
C=CC[C@@H](Cc1c[nH]c2ccccc12)NS(=O)(=O)c1ccc(F)cc1 | > 100 µM
C=CC[C@H](N)Cc1c[nH]c2ccccc12 | > 100 µM
CCC[C@@H](Cc1c[nH]c2ccccc12)NS(=O)(=O)c1ccccc1 | 68.7 µM
C=CC[C@@H](Cc1c[nH]c2ccccc12)NS(=O)(=O)c1ccc(Br)c(F)c1 | 58.1 µM
C=CC[C@@H](Cc1c[nH]c2ccccc12)NS(=O)(=O)c1ccccc1Cl | > 100 µM

What follows are compounds tested on HeLa (assay: Cytotoxicity in human HeLa cells assessed as reduction in cell viability incubated for 48 hrs by MTT assay). Conditions: not given.
Assay type: functional, cell-based
Method in brief: as §1

SMILES | IC50
C=CC[C@@H](Cc1c[nH]c2ccccc12)NS(=O)(=O)c1cccc(Br)c1 | 40.5 µM
C=CC[C@@H](Cc1c[nH]c2ccccc12)NS(=O)(=O)c1ccc(Cl)c([N+](=O)[O-])c1 | 53.2 µM
C=CC[C@@H](Cc1c[nH]c2ccccc12)NS(=O)(=O)c1ccc(CCC)cc1 | 67.1 µM
C=CC[C@@H](Cc1c[nH]c2ccccc12)NS(=O)(=O)c1ccc(C(F)(F)F)cc1 | 41.7 µM
C=CC[C@@H](Cc1c[nH]c2ccccc12)NS(=O)(=O)c1ccc(F)c(Cl)c1 | 33.8 µM
C=CC[C@@H](Cc1c[nH]c2ccccc12)NS(=O)(=O)c1cc(C)ccc1C | 45.6 µM
C=CC[C@@H](Cc1c[nH]c2ccccc12)NS(=O)(=O)c1cccc(C(F)(F)F)c1 | 45.1 µM
CCC[C@H](N)Cc1c[nH]c2ccccc12 | > 100 µM
C=CC[C@@H](Cc1c[nH]c2ccccc12)NS(=O)(=O)c1ccc2ccccc2c1 | 52.7 µM
C=CC[C@@H](Cc1c[nH]c2ccccc12)NS(=O)(=O)c1ccc(F)cc1Cl | 61.7 µM
C=CC[C@@H](Cc1c[nH]c2ccccc12)NS(=O)(=O)c1ccccc1OC(F)(F)F | 68.2 µM
C=CC[C@@H](Cc1c[nH]c2ccccc12)NS(=O)(=O)c1ccc(C(C)C)cc1 | 43.5 µM
C=CC[C@@H](Cc1c[nH]c2ccccc12)NS(=O)(=O)c1ccc(Cl)cc1F | 74.4 µM
C=CC[C@@H](Cc1c[nH]c2ccccc12)NS(=O)(=O)c1cc(F)c(Br)cc1F | 58.9 µM
C=CC[C@@H](Cc1c[nH]c2ccccc12)NS(=O)(=O)c1c(C)c(C)cc(C)c1C | 26.1 µM
C=CC[C@@H](Cc1c[nH]c2ccccc12)NS(=O)(=O)c1ccc(Br)cc1F | 58.5 µM
C=CC[C@@H](Cc1c[nH]c2ccccc12)NS(=O)(=O)c1ccc(F)cc1 | > 100 µM
C=CC[C@H](N)Cc1c[nH]c2ccccc12 | > 100 µM
CCC[C@@H](Cc1c[nH]c2ccccc12)NS(=O)(=O)c1ccccc1 | 78.9 µM
C=CC[C@@H](Cc1c[nH]c2ccccc12)NS(=O)(=O)c1ccc(Br)c(F)c1 | 54.5 µM
C=CC[C@@H](Cc1c[nH]c2ccccc12)NS(=O)(=O)c1ccccc1Cl | > 100 µM

These compounds were tested on CNE (assay: Cytotoxicity in human CNE1 cells assessed as reduction in cell viability incubated for 48 hrs by MTT assay). Conditions: not given.
Assay type: functional, cell-based
Method in brief: as §1

SMILES | IC50
C=CC[C@@H](Cc1c[nH]c2ccccc12)NS(=O)(=O)c1cccc(Br)c1 | 48 µM
C=CC[C@@H](Cc1c[nH]c2ccccc12)NS(=O)(=O)c1ccc(C(F)(F)F)cc1 | 38.1 µM
C=CC[C@@H](Cc1c[nH]c2ccccc12)NS(=O)(=O)c1ccc(F)c(Cl)c1 | 34.2 µM
C=CC[C@@H](Cc1c[nH]c2ccccc12)NS(=O)(=O)c1cc(C)ccc1C | 42 µM
C=CC[C@@H](Cc1c[nH]c2ccccc12)NS(=O)(=O)c1cccc(C(F)(F)F)c1 | 40.7 µM
CCC[C@H](N)Cc1c[nH]c2ccccc12 | > 100 µM
C=CC[C@@H](Cc1c[nH]c2ccccc12)NS(=O)(=O)c1ccc2ccccc2c1 | 45.2 µM
C=CC[C@@H](Cc1c[nH]c2ccccc12)NS(=O)(=O)c1ccccc1OC(F)(F)F | 66.9 µM
C=CC[C@@H](Cc1c[nH]c2ccccc12)NS(=O)(=O)c1ccc(C(C)C)cc1 | 43.6 µM
C=CC[C@@H](Cc1c[nH]c2ccccc12)NS(=O)(=O)c1cc(F)c(Br)cc1F | 43.4 µM
C=CC[C@@H](Cc1c[nH]c2ccccc12)NS(=O)(=O)c1c(C)c(C)cc(C)c1C | 26.3 µM
C=CC[C@H](N)Cc1c[nH]c2ccccc12 | > 100 µM
CCC[C@@H](Cc1c[nH]c2ccccc12)NS(=O)(=O)c1ccccc1 | 47.1 µM

These compounds were tested on A549 (assay: Cytotoxicity in human A549 cells assessed as reduction in cell viability incubated for 48 hrs by MTT assay). Conditions: A549, 48 h.
Assay type: functional, cell-based
Method in brief: as §1

SMILES | IC50
C=CC[C@@H](Cc1c[nH]c2ccccc12)NS(=O)(=O)c1cccc(Br)c1 | 52.1 µM
C=CC[C@@H](Cc1c[nH]c2ccccc12)NS(=O)(=O)c1ccc(C(F)(F)F)cc1 | 49.9 µM
C=CC[C@@H](Cc1c[nH]c2ccccc12)NS(=O)(=O)c1ccc(F)c(Cl)c1 | 41.6 µM
C=CC[C@@H](Cc1c[nH]c2ccccc12)NS(=O)(=O)c1cc(C)ccc1C | 48.3 µM
C=CC[C@@H](Cc1c[nH]c2ccccc12)NS(=O)(=O)c1cccc(C(F)(F)F)c1 | 52.1 µM
CCC[C@H](N)Cc1c[nH]c2ccccc12 | > 100 µM
C=CC[C@@H](Cc1c[nH]c2ccccc12)NS(=O)(=O)c1ccc2ccccc2c1 | 55.5 µM
C=CC[C@@H](Cc1c[nH]c2ccccc12)NS(=O)(=O)c1ccccc1OC(F)(F)F | 65.9 µM
C=CC[C@@H](Cc1c[nH]c2ccccc12)NS(=O)(=O)c1ccc(C(C)C)cc1 | 53 µM
C=CC[C@@H](Cc1c[nH]c2ccccc12)NS(=O)(=O)c1cc(F)c(Br)cc1F | 65 µM
C=CC[C@@H](Cc1c[nH]c2ccccc12)NS(=O)(=O)c1c(C)c(C)cc(C)c1C | 29.9 µM
C=CC[C@H](N)Cc1c[nH]c2ccccc12 | > 100 µM
CCC[C@@H](Cc1c[nH]c2ccccc12)NS(=O)(=O)c1ccccc1 | 91.5 µM
